{"data": "Measured values pooled from the literature", "PIK3CD": "Phosphatidylinositol 4,5-bisphosphate 3-kinase catalytic subunit delta isoform (PIK3CD, Homo sapiens, UniProt O00329)", "NTSR1": "Neurotensin receptor type 1 (NTSR1, Homo sapiens, UniProt P30989)", "NR3C2": "Mineralocorticoid receptor (NR3C2, Homo sapiens, UniProt P08235)", "COQ8A": "Atypical kinase COQ8A, mitochondrial (COQ8A, Homo sapiens, UniProt Q8NI60)", "ATP2A1": "Sarcoplasmic/endoplasmic reticulum calcium ATPase 1 (ATP2A1, Oryctolagus cuniculus, UniProt P04191)", "note": "Lines come from different studies, so protocols differ."}
{"SMILES": "Cc1nc(Nc2ccc3c(c2)/C(=C/c2ccccc2C)C(=O)N3)c2ccccc2n1", "target": "PIK3CD", "test": "enzyme activity, inhibitor, ADP detection", "quantity": "IC50", "value": "0.126 µM"}
{"SMILES": "COc1ccccc1C1CCN(c2nc(C3CC3)nc3ccc(N4CCC(N(C)C)C4)cc23)CC1 (stereo not shown)", "target": "NTSR1", "test": "β-arrestin recruitment, agonist", "quantity": "EC50", "value": "~65700 µM"}
{"SMILES": "C[C@]12CCC(=O)C=C1CC[C@@H]1[C@@H]2[C@@H](O)C[C@]2(CO)[C@@H](C(=O)CO)CC[C@@H]12", "target": "NR3C2", "test": "reporter gene, agonist, luciferase", "quantity": "EC50", "value": "0.056 µM"}
{"SMILES": "CCc1ccc(NC(=O)CSc2nc(-c3cccc(OC)c3)nc3c2Cc2c(CO)cnc(C)c2O3)cc1", "target": "COQ8A", "test": "ligand displacement, TR-FRET", "quantity": "IC50", "value": "2.17 µM"}
{"SMILES": "C[C@]12C[C@H](O)[C@H]3[C@@H](CCC4=CC(=O)CC[C@@]43C)[C@@H]1CC[C@@H]2C(=O)CO", "target": "NR3C2", "test": "reporter gene, agonist, luciferase", "quantity": "EC50", "value": "0.0113 µM"}
{"SMILES": "Cc1nc(N(C)c2ccc3c(c2)/C(=C/c2ccccc2Cl)C(=O)N3C)c2ccccc2n1", "target": "PIK3CD", "test": "enzyme activity, inhibitor, ADP detection", "quantity": "IC50", "value": "> 1 µM"}
{"SMILES": "COc1cc(/C=C/C(O)=C/C(=O)/C=C/c2ccc(O)cc2)ccc1O", "target": "ATP2A1", "test": "binding, fluorescence", "conditions": "pH 7.2", "quantity": "Kd", "value": "8 µM"}
{"SMILES": "Cc1ccc(Nc2nc3nonc3nc2Nc2cccc(C(F)(F)F)c2)cc1Cl", "target": "COQ8A", "test": "ligand displacement, TR-FRET", "quantity": "IC50", "value": "0.97 µM"}
{"SMILES": "Cc1nc(Nc2ccc3c(c2)/C(=C/c2ccccc2)C(=O)N3Cc2ccccc2)c2ccccc2n1", "target": "PIK3CD", "test": "enzyme activity, inhibitor, ADP detection", "quantity": "IC50", "value": "0.225 µM"}
{"SMILES": "CC(C)(C)OC(=O)N1CCN(Cc2ccn(Cc3ccc(Cl)cc3)c(=O)c2O)CC1", "target": "Lysine-specific demethylase 6A (Homo sapiens, UniProt O15550)", "test": "enzyme activity, inhibitor, AlphaScreen", "quantity": "IC50", "value": "5.43 µM"}
{"SMILES": "Cc1noc(C)c1Cc1ccc(C(=O)N2CCc3c(nc4cc(-c5ccccc5)[nH]n4c3=O)C2)o1", "target": "COQ8A", "test": "ligand displacement, TR-FRET", "quantity": "IC50", "value": "0.49 µM"}
{"SMILES": "COc1cc2ncnc(Nc3ccc4c(c3)/C(=C/c3ccccc3)C(=O)N4)c2cc1OC", "target": "PIK3CD", "test": "enzyme activity, inhibitor, ADP detection", "quantity": "IC50", "value": "0.7 µM"}
{"SMILES": "NC(=O)c1ncc(N2CCCCC2)nc1Nc1ccc(C2CCN(C[C@H]3CCN(c4ccc5c(c4)C(=O)N(C4CCC(=O)NC4=O)C5=O)C3)CC2)cc1 (stereo partly shown)", "target": "Tyrosine-protein kinase BTK (BTK, Homo sapiens, UniProt Q06187, T474I)", "test": "binding, SPR", "quantity": "Kd", "value": "0.018 µM"}
{"SMILES": "COc1cc2ncnc(Nc3ccc4c(c3)/C(=C/c3cccc(Cl)c3)C(=O)N4C)c2cc1OC", "target": "PIK3CD", "test": "enzyme activity, inhibitor, ADP detection", "quantity": "IC50", "value": "0.628 µM"}
{"SMILES": "O=C(Nc1nc2n(n1)C(c1ccc(F)cc1)C=C(c1ccccc1)N2)c1cccc([N+](=O)[O-])c1 (stereo not shown)", "target": "COQ8A", "test": "ligand displacement, TR-FRET", "quantity": "IC50", "value": "3.85 µM"}
{"SMILES": "COc1ccccc1C1CCN(c2nc(C3(F)CC3)nc3ccc(N(C)CCN4CCOCC4)cc23)CC1", "target": "NTSR1", "test": "β-arrestin recruitment, agonist", "quantity": "EC50", "value": "7.46 µM"}
{"SMILES": "Cc1nc(Nc2ccc3c(c2)/C(=C/c2ccccc2Cl)C(=O)N3)c2ccccc2n1", "target": "PIK3CD", "test": "enzyme activity, inhibitor, ADP detection", "quantity": "IC50", "value": "0.578 µM"}
{"SMILES": "COc1cc(/C=C/C(=O)CC(=O)/C=C/c2ccc(O)c(OC)c2)ccc1O", "target": "ATP2A1", "test": "binding, fluorescence", "conditions": "pH 7.2", "quantity": "Kd", "value": "6.8 µM"}
{"SMILES": "Nc1ncnc2c1ncn2[C@@H]1O[C@H](COP(=O)(O)OP(=O)(O)OP(=O)(O)O)[C@@H](O)[C@H]1O", "target": "P2X purinoceptor 3 (P2rx3, Rattus norvegicus, UniProt P49654)", "test": "ion current, agonist, patch clamp", "quantity": "EC50", "value": "0.271 µM"}
